Assay results: ChEMBL document CHEMBL1649438, “Activities of ceftobiprole and other cephalosporins against extracellular and intracellular (THP-1 macrophages and keratinocytes) forms of methicillin-susceptible and methicillin-resistant Staphylococcus aureus” (Antimicrob Agents Chemother, 2009)
Converted amounts (≈) assume the structure as drawn.

Legend:
Staphylococcus aureus [1] = assay: Antimicrobial activity against methicillin-susceptible Staphylococcus aureus ATCC 11632 infected in human THP-1 cells assessed as bacterial count per mg of cell protein at high extracellular compound concentration after 24 hrs at pH 7.4; type: functional
How it was run: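 Human THP-1 macrophage-like cells were infected with S. aureus to a postphagocytosis inoculum of 1.5 × 10^6 to 3.0 × 10^6 CFU/mg cell protein. Cells were then exposed 24 h to increasing extracellular antibiotic concentrations. Response was the log10 CFU change per mg protein from the postphagocytosis inoculum, n = 3. A Hill function was fitted on log-transformed axes. E0 and Emax were extrapolated to infinitely low and high concentrations. Cs was read by graphical interpolation. Concentrations were expressed as multiples of the broth MIC at pH 5.5 or pH 7.4.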

Staphylococcus aureus [2] = assay: Antimicrobial activity against Panton-valentine leucocidin-positive community-acquired methicillin-resistant Staphylococcus aureus STA 228 infected in human THP-1 cells assessed as change in bacterial count after 24 hrs at pH 7.4; type: functional, organism-based; details: STA 228, THP-1, 24 h
How it was run: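 THP-1 human macrophages infected with S. aureus (postphagocytosis inoculum 1.5 × 10^6 to 3.0 × 10^6 CFU/mg cell protein), then incubated 24 h with increasing extracellular antibiotic concentrations. Change in log10 CFU/mg cell protein from the postphagocytosis inoculum, n = 3. Hill function fitted on log-transformed data. Low-concentration value (E0) and high-concentration value (Emax) are extrapolated. Where a pH is given, concentrations are expressed as multiples of the broth MIC at that pH.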

Staphylococcus aureus [3] = assay: Antimicrobial activity against hospital-acquired vancomycin-intermediate Staphylococcus aureus NRS126 infected in human THP-1 cells assessed as change in bacterial count after 24 hrs at pH 5.5; type: functional, organism-based; details: NRS126, THP-1, 24 h
How it was run: (§1)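 THP-1 macrophages infected as described previously, with a postphagocytosis inoculum of 1.5 × 10⁶ to 3.0 × 10⁶ CFU/mg cell protein. Cells were exposed 24 h to increasing extracellular antibiotic concentrations. Response is the change in log10 CFU/mg protein from the inoculum (n = 3), fitted to a Hill function. E0 and Emax were extrapolated to infinitely low and high concentrations. EC50 and static concentration (graphical interpolation) are expressed as multiples of the broth MIC at pH 5.5 or 7.4.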

Staphylococcus aureus [4] = assay: Antimicrobial activity against hospital-acquired methicillin-resistant Staphylococcus aureus ATCC 33592 infected in human THP-1 cells assessed as change in bacterial count after 24 hrs; type: functional, organism-based; details: ATCC 33592, THP-1, 24 h; how it was run: as §1
Staphylococcus aureus [5] = assay: Antimicrobial activity against methicillin-susceptible Staphylococcus aureus ATCC 11632 infected in human THP-1 cells assessed as change in bacterial count after 24 hrs; type: functional, organism-based; details: ATCC 11632, THP-1, 24 h; how it was run: as §1
Staphylococcus aureus [6] = assay: Antimicrobial activity against methicillin-susceptible Staphylococcus aureus […] infected in human THP-1 cells assessed as change in bacterial count after 24 hrs at pH 7.4; type: functional, organism-based; details: THP-1, 24 h; how it was run: as §1

Nc1nc(/C(=N/O)C(=O)N[C@@H]2C(=O)N3C(C(=O)O)=C(/C=C4\CCN([C@@H]5CCNC5)C4=O)CS[C@H]23)ns1 [CEFTOBIPROLE]
log10cfu (Staphylococcus aureus [1]): -1.04 | EC50 (Staphylococcus aureus [2]): 0.33 ×MIC | EC50 (Staphylococcus aureus [3]): 0.77 × MIC | EC50 (Staphylococcus aureus [4]): 1.23 µg/mL (≈ 2.3 µM) | EC50 (Staphylococcus aureus [5]): 0.205 µg/mL (≈ 0.383 µM) | EC50 (Staphylococcus aureus [6]): 0.2 × MIC
